Measured values collected from several papers.
Protocols differ between the studies behind these lines.
Target: Tyrosine-protein kinase ITK/TSK (ITK, Homo sapiens, UniProt Q08881)
One construct used (Q08881 1-620): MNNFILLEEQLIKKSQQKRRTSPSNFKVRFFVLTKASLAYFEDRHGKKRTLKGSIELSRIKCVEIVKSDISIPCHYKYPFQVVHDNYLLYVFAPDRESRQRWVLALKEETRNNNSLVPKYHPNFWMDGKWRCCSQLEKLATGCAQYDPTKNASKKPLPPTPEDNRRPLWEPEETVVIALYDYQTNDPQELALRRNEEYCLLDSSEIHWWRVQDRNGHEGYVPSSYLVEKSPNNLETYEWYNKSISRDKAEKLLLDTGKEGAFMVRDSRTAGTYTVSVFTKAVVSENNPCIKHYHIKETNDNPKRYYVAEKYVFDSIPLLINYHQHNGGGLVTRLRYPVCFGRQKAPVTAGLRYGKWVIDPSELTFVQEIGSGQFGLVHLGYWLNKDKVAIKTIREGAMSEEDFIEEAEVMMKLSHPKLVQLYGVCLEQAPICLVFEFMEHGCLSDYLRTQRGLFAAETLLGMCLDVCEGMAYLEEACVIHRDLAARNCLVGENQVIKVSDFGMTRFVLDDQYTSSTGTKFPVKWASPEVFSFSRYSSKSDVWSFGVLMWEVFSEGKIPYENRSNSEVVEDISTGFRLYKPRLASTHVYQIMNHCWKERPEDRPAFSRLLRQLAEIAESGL

CNCc1ccccc1-c1csc([C@H](C)Nc2nc(C)nc3cc(OC)c(OC)cc23)c1  remaining binding (cell-free assay, competition with immobilised ligand; 1 µM): 100%
CN1CC(Oc2cnc(C#N)cc2-c2ccn3nc(NC(=O)C4CC4)cc3c2)C1  inhibition (enzyme activity, inhibitor; 1 µM): 3%
COc1ccc(C(=O)Nc2sc3c(c2C(N)=O)CCCC3)cc1OC  remaining activity (enzyme activity, inhibitor; 0.5 µM): 99.6%
CS(=O)(=O)N1CCCC(NC(=O)[C@H](CCC2CCCCC2)NC(=O)c2ccc(CNc3ncnc4c3nnn4-c3ccccc3)cc2)C1 (stereo partly drawn)  remaining binding (cell-free assay, competition with immobilised ligand; 0.1 µM): 100%
Cc1ccc(C(=O)Nc2ccc(CN3CCN(C)CC3)c(C(F)(F)F)c2)cc1C#Cc1cnc2cccnn12  remaining activity (enzyme activity; 23.5 nM): 82%
O=C(Nc1cnn(-c2csc(C(=O)NC3COC3)c2)c1)Nc1c(F)cccc1Cl  remaining activity (enzyme activity, inhibitor; 5 µM): 92.8%
O=c1c2ccccc2[nH]c(=S)n1CCN1CCC(=C(c2ccc(F)cc2)c2ccc(F)cc2)CC1  remaining activity (enzyme activity, inhibitor; 0.5 µM): 97.1%
CC(C)CC(=O)N1CCc2nc(-c3ccc(Br)cc3)nc(N(C)Cc3ccccc3)c2C1  remaining binding (cell-free assay, competition with immobilised ligand; 0.1 µM): 100%
CN(C)C1CCN(CC#Cc2nn(C3CCCC3)c3nc(NCc4ccccc4)ncc23)C1 (stereo not drawn)  inhibition (enzyme activity, inhibitor, FRET; 0.1 µM): 1%
COc1cccc(CNC(=O)c2nc3scc(COCc4ccc(C(=O)O)cc4)c3c(=O)[nH]2)c1  remaining binding (cell-free assay, competition with immobilised ligand; 1 µM): 86.8%
CC(C)(C)c1nc(-c2cccc(NS(=O)(=O)c3c(F)cccc3F)c2F)c(-c2ccnc(N)n2)s1  remaining activity (enzyme activity, inhibitor, radiometric; 1 µM): 109%
CC(C)(O)[C@H]1CC[C@H](Nc2ccc3ncc(-c4cccc(C(F)(F)F)c4)n3n2)CC1  remaining activity (enzyme activity, inhibitor; 1 µM): 88.8%
CCc1ccccc1C(=O)Nc1n[nH]c2c(C)c(F)c(C3C(C#N)=C(C)N(C)C(C)=C3C#N)cc12  remaining binding (cell-free assay, competition with immobilised ligand; 1 µM): 86%
CNC(=O)c1cc(Oc2ccc(NC(=O)Nc3ccc(Cl)c(C(F)(F)F)c3)cc2)ccn1  inhibition (enzyme activity, inhibitor; 10 µM): 32%
COc1cc(C)c(Sc2cnc(NC(=O)c3ccc(N4CCN(CCCCCCCNC(=O)COc5cccc6c5C(=O)N(C5CCC(=O)NC5=O)C6=O)CC4)cc3)s2)cc1C(=O)N1CCN(C(C)=O)CC1 (stereo not drawn)  inhibition (binding; 1 µM): > 90%
Cc1cnc(NC2CCOCC2)nc1-n1cnc(C(=O)NC(CN)c2cc(F)cc(Cl)c2)c1 (stereo not drawn)  remaining activity (enzyme activity, inhibitor, radiometric; 1 µM): 92%
CC(=O)N1CCC(c2ccc(C(=O)NC(=N)N)cc2C(F)(F)F)CC1  remaining binding (cell-free assay, competition with immobilised ligand; 1 µM): 100%
O=C(Nc1cnn(-c2csc(C(=O)NC3COC3)c2)c1)Nc1ccccc1Cl  remaining activity (enzyme activity, inhibitor; 5 µM): 107%
COc1cc2c(Nc3ccc(Br)cc3F)ncnc2cc1OCC1CCN(C)CC1  remaining signal (cell-free assay; 0.5 µM): 101%
O=S(=O)(NC1CCC(c2cc(F)ccc2F)(S(=O)(=O)c2ccc(Cl)cc2)CC1)C(F)(F)F (stereo not drawn)  remaining binding (cell-free assay, competition with immobilised ligand; 1 µM): 97%
Cc1cc(NC(=O)c2cccc3cc(-c4cccc5[nH]nc(N)c45)ccc23)ccc1F  activity vs control (enzyme activity, inhibitor; 0.1 µM): 104%
CCCS(=O)(=O)Nc1ccc(F)c(C(=O)c2c[nH]c3ncc(-c4ccc(Cl)cc4)cc23)c1F  inhibition (enzyme activity, inhibitor; 1 µM): < 10%
O=C1NC(=O)c2cc(Nc3ccc(F)cc3)c(Nc3ccc(F)cc3)cc21  remaining signal (cell-free assay; 0.5 µM): 87.3%
CCN(CC)CCNC(=O)c1c(C)[nH]c(/C=C2\C(=O)Nc3ccc(F)cc32)c1C  inhibition (enzyme activity, inhibitor; 10 µM): 93%
COc1cc2ncnc(Nc3ccc(Oc4ccccc4)cc3C)c2cc1OC  inhibition (enzyme activity, inhibitor; 1 µM): 3%
CO[C@H]1CC[C@H](CNc2ccc(S(=O)(=O)NC(=O)c3ccc(N4CCN(CC5=C(c6ccc(Cl)cc6)CC(C)(C)CC5)CC4)cc3Oc3cnc4[nH]ccc4c3)cc2[N+](=O)[O-])CC1  remaining binding (cell-free assay, competition with immobilised ligand; 1 µM): 87%
N#CCCc1ccc2c(c1)-c1[nH]c3ccc([N+](=O)[O-])cc3c1CC(=O)N2  remaining signal (cell-free assay; 0.5 µM): 99.9%
